{"source": "ChEMBL document CHEMBL1137747", "about": "“Fullerene derivatized s-triazine analogues as antimicrobial agents” (2009)", "key": {"Bacillus pumilus [1]": {"tested_on": "Bacillus pumilus", "assay": "Antibacterial activity against Bacillus pumilus at 100 ug/ml by disk diffusion method", "format": "functional", "conditions": "read-out: IZ", "method_in_brief": "(§1)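 Agar disc diffusion on nutrient agar plates. Inoculum of […] (0.5 McFarland) spread evenly over the agar surface. Whatman filter paper discs, 6.25 mm diameter, dry-heat sterilized at 140 °C for 1 h, soaked in test solution and placed on the agar. Plates inverted and incubated 24 h at 37 °C. Solvent and growth controls and a ciprofloxacin reference run alongside. Inhibition zones measured.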"}, "Klebsiella pneumoniae [2]": {"tested_on": "Klebsiella pneumoniae", "assay": "Antibacterial activity against Klebsiella pneumoniae by broth dilution technique"}, "Pseudomonas aeruginosa": {"tested_on": "Pseudomonas aeruginosa", "assay": "Antibacterial activity against Pseudomonas aeruginosa at 100 ug/ml by disk diffusion method", "format": "functional", "conditions": "for zone of inhibition at 100 µg/mL: read-out: IZ", "method_in_brief": "as §1"}, "Bacillus subtilis [3]": {"tested_on": "Bacillus subtilis", "assay": "Antibacterial activity against Bacillus subtilis by broth dilution technique"}, "Bacillus subtilis [4]": {"tested_on": "Bacillus subtilis", "assay": "Antibacterial activity against Bacillus subtilis at 100 ug/ml by disk diffusion method", "format": "functional", "conditions": "read-out: IZ", "method_in_brief": "as §1"}, "Bacillus pumilus [5]": {"tested_on": "Bacillus pumilus", "assay": "Antibacterial activity against Bacillus pumilus by broth dilution technique"}, "Escherichia coli": {"tested_on": "Escherichia coli", "assay": "Antibacterial activity against Escherichia coli at 100 ug/ml by disk diffusion method", "format": "functional", "conditions": "for zone of inhibition at 100 µg/mL: read-out: IZ", "method_in_brief": "as §1"}, "Klebsiella pneumoniae [6]": {"tested_on": "Klebsiella pneumoniae", "assay": "Antibacterial activity against Klebsiella pneumoniae at 100 ug/ml by disk diffusion method", "format": "functional", "conditions": "for zone of inhibition at 100 µg/mL: read-out: IZ", "method_in_brief": "as §1"}, "Staphylococcus aureus": {"tested_on": "Staphylococcus aureus", "assay": "Antibacterial activity against Staphylococcus aureus at 100 ug/ml by disk diffusion method", "format": "functional", "conditions": "read-out: IZ", "method_in_brief": "as §1"}}, "note": "The source made the active and inactive calls. The calls are words filed in the database; no cut-off is given here."}
{"smiles": "O=C(O)c1cn(C2CC2)c2cc(N3CCNCC3)c(F)cc2c1=O", "note": "[CIPROFLOXACIN]", "values": [{"measurement": "zone of inhibition at 100 µg/mL", "setting": "Bacillus pumilus [1]", "value": 36, "unit": "mm"}, {"measurement": "MIC", "setting": "Klebsiella pneumoniae [2]", "value": 12.5, "unit": "µg/mL"}, {"measurement": "zone of inhibition at 100 µg/mL", "setting": "Pseudomonas aeruginosa", "value": 32, "unit": "mm"}, {"measurement": "MIC", "setting": "Bacillus subtilis [3]", "value": 0.06, "unit": "µg/mL"}, {"measurement": "zone of inhibition at 100 µg/mL", "setting": "Bacillus subtilis [4]", "value": 38, "unit": "mm"}, {"measurement": "MIC", "setting": "Bacillus pumilus [5]", "value": 0.25, "unit": "µg/mL"}, {"measurement": "zone of inhibition at 100 µg/mL", "setting": "Escherichia coli", "value": 27, "unit": "mm"}, {"measurement": "zone of inhibition at 100 µg/mL", "setting": "Klebsiella pneumoniae [6]", "value": 19, "unit": "mm"}, {"measurement": "zone of inhibition at 100 µg/mL", "setting": "Staphylococcus aureus", "value": 22, "unit": "mm"}]}
{"smiles": "CNc1nc(N)nc(N/N=C/c2ccc(C=O)cc2)n1", "values": [{"measurement": "zone of inhibition at 100 µg/mL", "setting": "Bacillus pumilus [1]", "value": 13, "unit": "mm"}, {"measurement": "zone of inhibition at 100 µg/mL", "setting": "Pseudomonas aeruginosa", "value": 13, "unit": "mm"}, {"measurement": "zone of inhibition at 100 µg/mL", "setting": "Bacillus subtilis [4]", "value": 18, "unit": "mm"}, {"measurement": "zone of inhibition at 100 µg/mL", "setting": "Escherichia coli", "value": 15, "unit": "mm"}, {"measurement": "zone of inhibition at 100 µg/mL", "setting": "Klebsiella pneumoniae [6]", "value": 15, "unit": "mm"}, {"measurement": "zone of inhibition at 100 µg/mL", "setting": "Staphylococcus aureus", "value": 9, "unit": "mm"}]}
{"smiles": "CN(C)c1nc(N/N=C/c2ccc(C=O)cc2)nc(N(C)C)n1", "values": [{"measurement": "zone of inhibition at 100 µg/mL", "setting": "Bacillus pumilus [1]", "value": 10, "unit": "mm"}, {"measurement": "inhibition zone (IZ)", "setting": "Pseudomonas aeruginosa", "value": "inactive"}, {"measurement": "zone of inhibition at 100 µg/mL", "setting": "Bacillus subtilis [4]", "value": 10, "unit": "mm"}, {"measurement": "inhibition zone (IZ)", "setting": "Escherichia coli", "value": "inactive"}, {"measurement": "inhibition zone (IZ)", "setting": "Klebsiella pneumoniae [6]", "value": "inactive"}, {"measurement": "zone of inhibition at 100 µg/mL", "setting": "Staphylococcus aureus", "value": 9, "unit": "mm"}]}
{"smiles": "CNc1nc(N/N=C/c2ccc(C=O)cc2)nc(N(C)C)n1", "values": [{"measurement": "zone of inhibition at 100 µg/mL", "setting": "Bacillus pumilus [1]", "value": 11, "unit": "mm"}, {"measurement": "zone of inhibition at 100 µg/mL", "setting": "Pseudomonas aeruginosa", "value": 10, "unit": "mm"}, {"measurement": "zone of inhibition at 100 µg/mL", "setting": "Bacillus subtilis [4]", "value": 10, "unit": "mm"}, {"measurement": "zone of inhibition at 100 µg/mL", "setting": "Escherichia coli", "value": 12, "unit": "mm"}, {"measurement": "zone of inhibition at 100 µg/mL", "setting": "Klebsiella pneumoniae [6]", "value": 12, "unit": "mm"}, {"measurement": "zone of inhibition at 100 µg/mL", "setting": "Staphylococcus aureus", "value": 10, "unit": "mm"}]}
{"smiles": "CNc1nc(NC)nc(N/N=C/c2ccc(C=O)cc2)n1", "values": [{"measurement": "zone of inhibition at 100 µg/mL", "setting": "Bacillus pumilus [1]", "value": 10, "unit": "mm"}, {"measurement": "zone of inhibition at 100 µg/mL", "setting": "Pseudomonas aeruginosa", "value": 11, "unit": "mm"}, {"measurement": "zone of inhibition at 100 µg/mL", "setting": "Bacillus subtilis [4]", "value": 12, "unit": "mm"}, {"measurement": "zone of inhibition at 100 µg/mL", "setting": "Escherichia coli", "value": 14, "unit": "mm"}, {"measurement": "zone of inhibition at 100 µg/mL", "setting": "Klebsiella pneumoniae [6]", "value": 14, "unit": "mm"}, {"measurement": "zone of inhibition at 100 µg/mL", "setting": "Staphylococcus aureus", "value": 11, "unit": "mm"}]}
{"smiles": "Nc1nc(N)nc(N/N=C/c2ccc(C=O)cc2)n1", "values": [{"measurement": "zone of inhibition at 100 µg/mL", "setting": "Bacillus pumilus [1]", "value": 15, "unit": "mm"}, {"measurement": "zone of inhibition at 100 µg/mL", "setting": "Pseudomonas aeruginosa", "value": 11, "unit": "mm"}, {"measurement": "zone of inhibition at 100 µg/mL", "setting": "Bacillus subtilis [4]", "value": 16, "unit": "mm"}, {"measurement": "zone of inhibition at 100 µg/mL", "setting": "Escherichia coli", "value": 15, "unit": "mm"}, {"measurement": "inhibition zone (IZ)", "setting": "Klebsiella pneumoniae [6]", "value": "inactive"}, {"measurement": "zone of inhibition at 100 µg/mL", "setting": "Staphylococcus aureus", "value": 9, "unit": "mm"}]}
